Source: PubChem BioAssay
SENP8 block-1 = SENP8 protease inhibitors, primary screen, biochemical, luminescence. Sentrin-specific protease 8 (Homo sapiens), Q96LD8. AID 2540, 2010. inhibition, % at 10 µM. purified SENP8, Z-RLRGG-aminoluciferin cleavage. 330,000 compounds, 1.2% hits; in the data active = inhibition above about 50%
SENP8 block-2 = human SENP8 protease inhibitors, primary screen, biochemical, fluorescence, Nedd8 protein substrate, uHTS; recombinant SENP8; inhibition, % at 20 µM; 360,000 compounds, 0.64% hits; AID 602440, 2012; in the data active = inhibition mostly above about 40%, no sharp cut-off; inactive = mostly below about 27%
SENP1 inh = human SENP1 catalytic domain inhibitors, primary screen, biochemical, FRET, uHTS | AID 624204, 2012 | Sentrin-specific protease 1 (Homo sapiens), Q9P0U3 | inhibition, % at 10 µM | recombinant SENP1 catalytic domain, CyPet-SUMO1-YPet FRET cleavage | 360,000 compounds, 0.21% hits;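 active = inhibition at least 30% at 10 µM, raw YFP signal under a set limit, fluorescence ratio 0.5 to 1.5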
Target sequence (Q9P0U3 419-644 limits assumed): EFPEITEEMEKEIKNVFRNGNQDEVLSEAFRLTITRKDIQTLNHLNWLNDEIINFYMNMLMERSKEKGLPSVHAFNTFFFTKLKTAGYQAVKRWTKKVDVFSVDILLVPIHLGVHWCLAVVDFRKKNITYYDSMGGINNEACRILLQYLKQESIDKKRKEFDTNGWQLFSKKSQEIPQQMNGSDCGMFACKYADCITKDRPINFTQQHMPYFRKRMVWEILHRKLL
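material = recombinant human SENP1 catalytic domain, His6-tagged | quantity = 20 pM enzyme | reagent = 25 nM SUMO1 FRET substrate | compound dosing = 10 µM single point, 0.5% DMSO | timing = 50 min enzyme reaction, room temperature, light-protected | detection = FRET, CFP and YFP emission | control set = no-enzyme low, enzyme-DMSO high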
SENP7 block = SENP7 protease inhibitors, primary screen, biochemical, luminescence, uHTS | Sentrin-specific protease 7 (Homo sapiens), Q9BQF6 | recombinant SENP7, Z-RLRGG-aminoluciferin luminescence, 40 min | inhibition, % at 5 µM | 330,000 compounds, 1.5% hits | AID 434973, 2010;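 active = inhibition above about 50% at the single test dose, limit read from the data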
Target sequence (Q9BQF6 706-1050 limits assumed): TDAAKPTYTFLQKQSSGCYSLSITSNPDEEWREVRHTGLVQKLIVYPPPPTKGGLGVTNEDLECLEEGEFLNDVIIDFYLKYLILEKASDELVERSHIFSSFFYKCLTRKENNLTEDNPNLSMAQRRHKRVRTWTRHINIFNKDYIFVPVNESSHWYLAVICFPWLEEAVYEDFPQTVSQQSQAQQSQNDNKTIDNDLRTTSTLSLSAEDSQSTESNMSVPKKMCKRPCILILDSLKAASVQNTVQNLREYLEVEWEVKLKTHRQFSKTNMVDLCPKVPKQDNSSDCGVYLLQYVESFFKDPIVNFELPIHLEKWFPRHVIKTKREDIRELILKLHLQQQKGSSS
SENP6 inh = SENP6 protease inhibitors, primary screen, biochemical, luminescence, uHTS. Sentrin-specific protease 6 (Homo sapiens), Q9GZR1. Recombinant SENP6 catalytic domain, aminoluciferin luminescence. AID 2599, 2010. inhibition, % at 10 µM. 330,000 compounds, 1.8% hits;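 active = inhibition above about 50% at the single tested dose, limit read from the data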
Hits are given with their value. Rows were chosen to be rich in hits. Some 2.5% of all compounds tested hit in one or more screens of this group.

How did Cc1cccc(CN2CCN(Cc3cccc(-n4cccn4)c3)CC2CCO)n1 (centres undefined) do in these assays?
SENP8 block-1: inactive; SENP8 block-2: inactive; SENP1 inh: inactive; SENP7 block: inactive; SENP6 inh: inactive

What do the screens show for `Cc1c(N/N=C(\C#N)C(=O)c2ccccc2)c(=O)n(-c2ccccc2)n1C`?
SENP8 block-2: 40.1; SENP1 inh: inactive

Results for Cc1ccccc1CSCC(=O)N/N=C/c1cccs1 ?
SENP8 block-1: inactive; SENP8 block-2: 43; SENP1 inh: inactive; SENP7 block: inactive; SENP6 inh: inactive

How did CC1(C)CC(NC(=O)c2cccc(S(=O)(=O)Nc3cccc(Cl)c3)c2)CC(C)(C)N1 do in these assays?
SENP8 block-1: inactive; SENP8 block-2: inactive; SENP1 inh: inactive; SENP7 block: inactive; SENP6 inh: inactive

How did Cc1nnc(SCC(=O)Nc2cc(Cl)ccc2Cl)n1CC1CCCO1 (centres undefined) do in these assays?
SENP8 block-1: inactive; SENP8 block-2: inactive; SENP1 inh: inactive; SENP7 block: inactive; SENP6 inh: inactive

How did CN(C)c1ccc(Cc2cc3c(O)ccc(O)c3cc(Cc3ccc(N(C)C)cc3)c2=O)cc1 do in these assays?
SENP8 block-2: 52; SENP1 inh: inactive

What do the screens show for `CC(=O)Nc1nc(-c2ccc(Cl)cc2)ns1`?
SENP8 block-1: inactive; SENP8 block-2: inactive; SENP1 inh: inactive; SENP7 block: inactive; SENP6 inh: 55

What do the screens show for `COc1ccc(-c2cn(Cc3ccc4c(c3)C(=O)c3ccccc3C4=O)nn2)cc1`?
SENP8 block-1: inactive; SENP8 block-2: inactive; SENP1 inh: inactive; SENP7 block: inactive; SENP6 inh: inactive

What do the screens show for `Cc1csc(N/N=C/c2ccccn2)n1`?
SENP8 block-1: 85.2; SENP8 block-2: inactive; SENP1 inh: inactive; SENP7 block: 83.5; SENP6 inh: 87.0

Results for Cc1c(OCC(=O)N[C@H](C(=O)O)c2ccccc2)ccc2c3c(c(=O)oc12)CCCC3 ?
SENP8 block-1: inactive; SENP8 block-2: inactive; SENP1 inh: inactive; SENP7 block: inactive; SENP6 inh: inactive

How did O=C1c2ccccc2C(=O)c2c1cccc2N1CCOCC1 do in these assays?
SENP8 block-1: inactive; SENP8 block-2: 42.6; SENP1 inh: inactive; SENP7 block: inactive; SENP6 inh: inactive

How did Cc1cc(=O)[nH]c(SCC(=O)N2C(C)CCCC2C)n1 (centres undefined) do in these assays?
SENP8 block-1: inactive; SENP8 block-2: inactive; SENP1 inh: inactive; SENP7 block: inactive; SENP6 inh: inactive

What do the screens show for `NC(=O)c1cc([N+](=O)[O-])ccc1NCc1cnccn1`?
SENP8 block-1: inactive; SENP8 block-2: inactive; SENP1 inh: inactive; SENP7 block: inactive; SENP6 inh: inactive

How did O=C(O)CCc1ccc(-c2ccc(Br)cc2)o1 do in these assays?
SENP8 block-1: inactive; SENP8 block-2: inactive; SENP1 inh: inactive; SENP7 block: inactive; SENP6 inh: inactive

Results for CC(=O)Nc1nc(C)c(-c2csc(Nc3ccccn3)n2)s1 ?
SENP8 block-1: 74; SENP8 block-2: inactive; SENP1 inh: inactive; SENP7 block: 79; SENP6 inh: 87

How did COc1ccc(CNC(=O)[C@H](C)NC(=O)N2CCn3c2nc2ccccc23)cc1 do in these assays?
SENP8 block-1: inactive; SENP8 block-2: inactive; SENP1 inh: inactive; SENP7 block: inactive; SENP6 inh: inactive

What do the screens show for `C/C(CC(=O)NC(C)(C)C)=N\NC(N)=S`?
SENP8 block-1: inactive; SENP8 block-2: inactive; SENP1 inh: inactive; SENP7 block: inactive; SENP6 inh: inactive

What do the screens show for `COc1ccccc1N=Nc1ccc(O)c2ncccc12`?
SENP8 block-1: inactive; SENP8 block-2: 87; SENP1 inh: inactive; SENP7 block: inactive; SENP6 inh: 65

How did CCNc1ncnc2c1cnn2C1CCCO1 (centres undefined) do in these assays?
SENP8 block-2: inactive; SENP1 inh: inactive

Results for CC1OC2CC(=O)OC2C2=C1C(=O)c1c(O)cccc1C2=O (centres undefined) ?
SENP8 block-2: 99; SENP1 inh: inactive

What do the screens show for `COc1cc(/C=C2/SC(=S)NC2=O)ccc1OS(=O)(=O)c1ccc(C)cc1`?
SENP8 block-1: inactive; SENP8 block-2: inactive; SENP1 inh: inactive; SENP7 block: inactive; SENP6 inh: inactive

Results for Cc1cc(C)nc(SCc2csc(-c3ccccc3)n2)n1 ?
SENP8 block-1: inactive; SENP8 block-2: inactive; SENP1 inh: inactive; SENP7 block: inactive; SENP6 inh: 60

Results for COc1ccccc1/C=C1\CCC(C2CCCC2)C1=O (centres undefined) ?
SENP8 block-1: inactive; SENP8 block-2: inactive; SENP1 inh: inactive; SENP7 block: inactive; SENP6 inh: inactive

What do the screens show for `CN1C=CC=C/C1=C1\SC(=S)N(c2ccccc2)C1=O`?
SENP8 block-1: inactive; SENP8 block-2: 44; SENP1 inh: inactive; SENP7 block: inactive; SENP6 inh: inactive

How did CCOc1cc(CNc2ccc(O)cc2)cc(Br)c1OCc1ccccc1F do in these assays?
SENP8 block-1: inactive; SENP8 block-2: 41; SENP1 inh: inactive; SENP7 block: inactive; SENP6 inh: inactive

What do the screens show for `CC(=O)N(C1=C(N)C(=O)c2ccccc2C1=O)c1ccccc1`?
SENP8 block-1: inactive; SENP8 block-2: 62; SENP1 inh: inactive; SENP7 block: inactive; SENP6 inh: inactive

How did Nc1nn2cc(-c3ccc(Br)cc3)nc2c2ccccc12 do in these assays?
SENP8 block-1: 75.4; SENP8 block-2: inactive; SENP1 inh: inactive; SENP7 block: 79.3; SENP6 inh: 87.4

Results for Oc1ccc(/C=N/Nc2nccnc2Cl)c(O)c1 ?
SENP8 block-1: 96.4; SENP8 block-2: inactive; SENP1 inh: inactive; SENP7 block: 100.5; SENP6 inh: 95.9

What do the screens show for `Cc1c(N2C(=O)/C(=C\c3ccc(N(C)C)cc3)N(C)C2=S)c(=O)n(-c2ccccc2)n1C`?
SENP8 block-2: inactive; SENP1 inh: 69

How did O=C(Cc1csc(N2CCOCC2)n1)N/N=C/c1ccc(O)c(O)c1O do in these assays?
SENP8 block-2: 59.4; SENP1 inh: inactive

How did CC(=O)c1cnc2cc(-c3ccccc3)nn2c1C do in these assays?
SENP8 block-1: inactive; SENP8 block-2: inactive; SENP1 inh: inactive; SENP7 block: inactive; SENP6 inh: inactive

What do the screens show for `NS(=O)(=O)c1ccc(CNC(=O)c2cccnc2Cl)cc1`?
SENP8 block-1: inactive; SENP8 block-2: inactive; SENP1 inh: inactive; SENP7 block: inactive; SENP6 inh: inactive

Results for O=C(O)c1[nH]c(-c2ccccc2)c2c1C(=O)N(C1CC1)C2=O ?
SENP8 block-2: inactive; SENP1 inh: inactive
